In ChEMBL document CHEMBL1151705, “Novel azalides derived from 16-membered macrolides. Part II: Isolation of the linear 9-formylcarboxylic acid and its sequential macrocyclization with an amino alcohol or an azidoamine” (2008):
Values after ≈ are worked out from the molar mass of the structure shown.

What was measured:
Format in all cases: functional
[1] = system: Streptococcus pneumoniae; experiment: Antimicrobial activity against Streptococcus pneumoniae 8 expressing inducible ermB after 20 hrs by agar dilution method; settings: Streptococcus pneumoniae, 20 h; read-out: MIC
How it was run: (§1)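 Streptococci, H. influenzae and M. catarrhalis were precultured on blood agar plates. Suspensions of about 10⁶ CFU/ml were inoculated onto sensitivity disk agar supplemented with 5% horse blood and incubated at 37 °C for 20 h. MIC was read as the lowest drug concentration with no visible growth.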

[2] = system: Streptococcus pneumoniae; experiment: Antimicrobial activity against Streptococcus pneumoniae 9 expressing mefA after 20 hrs by agar dilution method; settings: Streptococcus pneumoniae, 20 h; read-out: MIC; how it was run: as §1
[3] = system: Streptococcus pneumoniae; experiment: Antimicrobial activity against Streptococcus pneumoniae 10 expressing mefA after 20 hrs by agar dilution method; settings: Streptococcus pneumoniae, 20 h; read-out: MIC; how it was run: as §1
[4] = system: Streptococcus pyogenes; experiment: Antimicrobial activity against drug-susceptible Streptococcus pyogenes 1 after 20 hrs by agar dilution method; settings: Streptococcus pyogenes, 20 h; read-out: MIC; how it was run: as §1
[5] = system: Streptococcus pyogenes; experiment: Antimicrobial activity against Streptococcus pyogenes 2 constitutively expressing ermB after 20 hrs by agar dilution method; how it was run: as §1
[6] = system: Streptococcus pyogenes; experiment: Antimicrobial activity against Streptococcus pyogenes 3 expressing mefA after 20 hrs by agar dilution method; settings: Streptococcus pyogenes, 20 h; read-out: MIC; how it was run: as §1
[7] = system: Moraxella catarrhalis; experiment: Antimicrobial activity against drug-susceptible Moraxella catarrhalis 1 after 20 hrs by agar dilution method; settings: Moraxella catarrhalis, 20 h; read-out: MIC; how it was run: as §1
[8] = system: Moraxella catarrhalis; experiment: Antimicrobial activity against drug-susceptible Moraxella catarrhalis 2 after 20 hrs by agar dilution method; settings: Moraxella catarrhalis, 20 h; read-out: MIC; how it was run: as §1
[9] = system: Haemophilus influenzae; experiment: Antimicrobial activity against drug-susceptible Haemophilus influenzae 1 after 20 hrs by agar dilution method; settings: Haemophilus influenzae, 20 h; read-out: MIC; how it was run: as §1
[10] = system: Haemophilus influenzae; experiment: Antimicrobial activity against drug-susceptible Haemophilus influenzae 2 after 20 hrs by agar dilution method; settings: Haemophilus influenzae, 20 h; read-out: MIC; how it was run: as §1
[11] = system: Haemophilus influenzae; experiment: Antimicrobial activity against drug-susceptible Haemophilus influenzae 3 after 20 hrs by agar dilution method; settings: Haemophilus influenzae, 20 h; read-out: MIC; how it was run: as §1
[12] = system: Haemophilus influenzae; experiment: Antimicrobial activity against drug-susceptible Haemophilus influenzae 4 after 20 hrs by agar dilution method; settings: Haemophilus influenzae, 20 h; read-out: MIC; how it was run: as §1
[13] = system: Staphylococcus aureus; experiment: Antimicrobial activity against drug-susceptible Staphylococcus aureus 209P JC-1 after 20 hrs by agar dilution method; settings: Staphylococcus aureus, 209P, 20 h; read-out: MIC
How it was run: (§2)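 Agar dilution MIC. S. aureus seed culture was grown in sensitivity test broth. Cell suspension (about 10⁶ CFU/ml) was inoculated onto sensitivity disk agar with 5% horse blood and incubated at 37 °C for 20 h. MIC was the lowest drug concentration that prevented visible growth.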

[14] = system: Staphylococcus aureus; experiment: Antimicrobial activity against drug-susceptible Staphylococcus aureus 2 after 20 hrs by agar dilution method; settings: Staphylococcus aureus, 20 h; read-out: MIC; how it was run: as §2
[15] = system: Staphylococcus aureus; experiment: Antimicrobial activity against drug-susceptible Staphylococcus aureus 3 after 20 hrs by agar dilution method; settings: Staphylococcus aureus, 20 h; read-out: MIC; how it was run: as §2
[16] = system: Staphylococcus aureus; experiment: Antimicrobial activity against Staphylococcus aureus 4 constitutively expressing ermA after 20 hrs by agar dilution method; how it was run: as §2
[17] = system: Staphylococcus aureus; experiment: Antimicrobial activity against Staphylococcus aureus 5 expressing inducible ermB after 20 hrs by agar dilution method; settings: Staphylococcus aureus, 20 h; read-out: MIC; how it was run: as §2
[18] = system: Streptococcus pneumoniae; experiment: Antimicrobial activity against drug-susceptible Streptococcus pneumoniae DP1 Type1 after 20 hrs by agar dilution method; settings: Streptococcus pneumoniae, 20 h; read-out: MIC; how it was run: as §1
[19] = system: Streptococcus pneumoniae; experiment: Antimicrobial activity against drug-susceptible Streptococcus pneumoniae 2 after 20 hrs by agar dilution method; settings: Streptococcus pneumoniae, 20 h; read-out: MIC; how it was run: as §1
[20] = system: Streptococcus pneumoniae; experiment: Antimicrobial activity against Streptococcus pneumoniae 5 constitutively expressing ermB/mefA after 20 hrs by agar dilution method; settings: Streptococcus pneumoniae, 20 h; read-out: MIC; how it was run: as §1
[21] = system: Streptococcus pneumoniae; experiment: Antimicrobial activity against Streptococcus pneumoniae 7 expressing inducible ermB after 20 hrs by agar dilution method; settings: Streptococcus pneumoniae, 20 h; read-out: MIC; how it was run: as §1
[22] = system: Staphylococcus aureus; experiment: Antimicrobial activity against Staphylococcus aureus 6 expressing inducible ermB after 20 hrs by agar dilution method; how it was run: as §2
[23] = system: Streptococcus pneumoniae; experiment: Antimicrobial activity against Streptococcus pneumoniae 6 constitutively expressing ermB after 20 hrs by agar dilution method; settings: Streptococcus pneumoniae, 20 h; read-out: MIC; how it was run: as §1

Row | MIC [1] [µg/mL] | MIC [2] [µg/mL] | MIC [3] [µg/mL] | MIC [4] [µg/mL] | MIC [5] [µg/mL] | MIC [6] [µg/mL] | MIC [7] [µg/mL] | MIC [8] [µg/mL] | MIC [9] [µg/mL] | MIC [10] [µg/mL] | MIC [11] [µg/mL] | MIC [12] [µg/mL] | MIC [13] [µg/mL] | MIC [14] [µg/mL] | MIC [15] [µg/mL] | MIC [16] [µg/mL] | MIC [17] [µg/mL] | MIC [18] [µg/mL] | MIC [19] [µg/mL] | MIC [20] [µg/mL] | further results | SMILES
1 | 16 (≈ 16.6 µM) | 0.25 (≈ 0.259 µM) | 0.13 (≈ 0.135 µM) | 0.06 (≈ 0.0622 µM) | > 128 | 0.13 (≈ 0.135 µM) | 0.13 (≈ 0.135 µM) | 0.25 (≈ 0.259 µM) | 16 (≈ 16.6 µM) | 1 (≈ 1.04 µM) | 4 (≈ 4.14 µM) | 8 (≈ 8.29 µM) | 0.25 (≈ 0.259 µM) | 1 (≈ 1.04 µM) | 0.25 (≈ 0.259 µM) | > 128 | 0.25 (≈ 0.259 µM) | 0.13 (≈ 0.135 µM) | 0.13 (≈ 0.135 µM) | > 128 | MIC [21]: 4 µg/mL (≈ 4.14 µM); MIC [22]: 0.5 µg/mL (≈ 0.518 µM) | CCOC(=O)[C@H]1[C@H](C)O[C@@H](O[C@H]2[C@H](N(C)C)[C@@H](O)[C@H](O[C@H]3[C@@H](CC=O)C[C@@H](C)[C@@H](O)CN(CCCCc4ccccc4)CCCOC(=O)C[C@@H](OC(=O)CC)[C@@H]3OC)O[C@@H]2C)C[C@@]1(C)OC(C)=O
2 | 4 (≈ 3.86 µM) | 0.25 (≈ 0.241 µM) | 0.13 (≈ 0.126 µM) | 0.25 (≈ 0.241 µM) | > 128 | 1 (≈ 0.966 µM) | 1 (≈ 0.966 µM) | 2 (≈ 1.93 µM) | > 128 | 4 (≈ 3.86 µM) | > 128 | > 128 | 0.5 (≈ 0.483 µM) | 2 (≈ 1.93 µM) | 1 (≈ 0.966 µM) | > 128 | 1 (≈ 0.966 µM) | 0.25 (≈ 0.241 µM) | 0.25 (≈ 0.241 µM) | > 128 | MIC [23]: > 128 µg/mL; MIC [21]: 4 µg/mL (≈ 3.86 µM); MIC [22]: 2 µg/mL (≈ 1.93 µM) | CCOC(=O)[C@H]1[C@H](C)O[C@@H](O[C@H]2[C@H](N(C)C)[C@@H](O)[C@H](O[C@H]3[C@@H](CC=O)C[C@@H](C)[C@@H](OC(C)=O)CN(CCCCc4ccccc4)CCC[C@@H](C)OC(=O)C[C@@H](OC(=O)CC)[C@@H]3OC)O[C@@H]2C)C[C@@]1(C)OC(C)=O
3 | 1 (≈ 1.01 µM) | 0.13 (≈ 0.131 µM) | 0.06 (≈ 0.0604 µM) | 0.13 (≈ 0.131 µM) | 64 (≈ 64.4 µM) | 0.25 (≈ 0.252 µM) | 0.25 (≈ 0.252 µM) | 0.5 (≈ 0.503 µM) | 32 (≈ 32.2 µM) | 0.5 (≈ 0.503 µM) | 8 (≈ 8.05 µM) | 16 (≈ 16.1 µM) | 0.25 (≈ 0.252 µM) | 1 (≈ 1.01 µM) | 0.25 (≈ 0.252 µM) | > 128 | 0.25 (≈ 0.252 µM) | 0.06 (≈ 0.0604 µM) | 0.06 (≈ 0.0604 µM) | > 128 | MIC [23]: 64 µg/mL (≈ 64.4 µM); MIC [21]: 1 µg/mL (≈ 1.01 µM); MIC [22]: 0.5 µg/mL (≈ 0.503 µM) | CCOC(=O)[C@H]1[C@H](C)O[C@@H](O[C@H]2[C@H](N(C)C)[C@@H](O)[C@H](O[C@H]3[C@@H](CC=O)C[C@@H](C)[C@@H](O)CN(CCCCc4ccccc4)CCC[C@@H](C)OC(=O)C[C@@H](OC(=O)CC)[C@@H]3OC)O[C@@H]2C)C[C@@]1(C)OC(C)=O
4 | > 128 | 1 (≈ 1.01 µM) | 0.5 (≈ 0.504 µM) | 0.5 (≈ 0.504 µM) | > 128 | 1 (≈ 1.01 µM) | 0.5 (≈ 0.504 µM) | 1 (≈ 1.01 µM) | > 128 | 2 (≈ 2.02 µM) | 8 (≈ 8.06 µM) | 8 (≈ 8.06 µM) | 0.5 (≈ 0.504 µM) | 2 (≈ 2.02 µM) | 1 (≈ 1.01 µM) | > 128 | 1 (≈ 1.01 µM) | 0.5 (≈ 0.504 µM) | 0.5 (≈ 0.504 µM) | > 128 | MIC [23]: > 128 µg/mL; MIC [21]: > 128 µg/mL; MIC [22]: 2 µg/mL (≈ 2.02 µM) | CCOC(=O)[C@H]1[C@H](C)O[C@@H](O[C@H]2[C@H](N(C)C)[C@@H](O)[C@H](O[C@H]3[C@@H](CC=O)C[C@@H](C)[C@@H](OC(C)=O)CN(CCCCc4ccccc4)CCNC(=O)C[C@@H](OC(=O)CC)[C@@H]3OC)O[C@@H]2C)C[C@@]1(C)OC(C)=O
5 | 32 (≈ 31.8 µM) | 1 (≈ 0.994 µM) | 1 (≈ 0.994 µM) | 0.5 (≈ 0.497 µM) | > 128 | 1 (≈ 0.994 µM) | 1 (≈ 0.994 µM) | 1 (≈ 0.994 µM) | > 128 | 4 (≈ 3.98 µM) | 16 (≈ 15.9 µM) | 16 (≈ 15.9 µM) | 1 (≈ 0.994 µM) | 4 (≈ 3.98 µM) | 2 (≈ 1.99 µM) | > 128 | 1 (≈ 0.994 µM) | 0.5 (≈ 0.497 µM) | 1 (≈ 0.994 µM) | > 128 | MIC [23]: > 128 µg/mL; MIC [21]: 32 µg/mL (≈ 31.8 µM); MIC [22]: 2 µg/mL (≈ 1.99 µM) | CCOC(=O)[C@H]1[C@H](C)O[C@@H](O[C@H]2[C@H](N(C)C)[C@@H](O)[C@H](O[C@H]3[C@@H](CC=O)C[C@@H](C)[C@@H](OC(C)=O)CN(CCCCc4ccccc4)C[C@@H](C)NC(=O)C[C@@H](OC(=O)CC)[C@@H]3OC)O[C@@H]2C)C[C@@]1(C)OC(C)=O
